From ChEMBL document CHEMBL1157655, “Design and synthesis of novel series of pyrrole based chemotypes and their evaluation as selective aldose reductase inhibitors. A case of bioisosterism between a carboxylic acid moiety and that of a tetrazole” (Bioorg Med Chem, 2010)

What was measured:
[1] = molecular target: T1, Aldo-keto reductase family 1 member A1 (Rattus norvegicus) (UniProt P51635); assay: Inhibition of rat kidney aldehyde reductase at 0.1 mM after 20 mins by spectrometric analysis
T1 sequence (whole entry): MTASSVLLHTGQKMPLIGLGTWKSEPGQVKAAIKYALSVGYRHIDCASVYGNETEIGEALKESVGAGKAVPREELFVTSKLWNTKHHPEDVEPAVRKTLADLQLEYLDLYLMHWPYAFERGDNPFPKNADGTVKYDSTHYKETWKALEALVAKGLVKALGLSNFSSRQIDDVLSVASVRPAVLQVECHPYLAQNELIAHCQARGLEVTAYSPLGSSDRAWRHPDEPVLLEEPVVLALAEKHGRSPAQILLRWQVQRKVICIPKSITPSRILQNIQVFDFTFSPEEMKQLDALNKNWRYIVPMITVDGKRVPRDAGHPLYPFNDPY

[2] = molecular target: Aldo-keto reductase family 1 member B1 (Rattus norvegicus) (UniProt P07943); assay: Inhibition of aldose reductase in Fischer-344 rat lens homogenate at 0.1 mM by spectrometric analysis
[3] = molecular target: Aldo-keto reductase family 1 member B1 (Rattus norvegicus, UniProt P07943); assay: Inhibition of aldose reductase in Fischer-344 rat lens homogenate by spectrometric analysis
[4] = tested on: Radical scavenging activity; assay: Antioxidant activity assessed as DPPH radical scavenging activity at 0.2 mM; format: functional
Outline: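 Compounds in absolute ethanol added to an equal volume of ethanolic DPPH to give final 0.2–0.0125 mM compound and 0.2 mM DPPH. Continual absorbance decrease at 517 nm followed. Trolox reference. Triplicate.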

[5] = Antioxidant activity against AAPH-induced lipid peroxidation in unilamellar DOPC liposomes after 80 mins by thiocyanate reagent method; format: functional
Outline: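 DOPC unilamellar liposomes (final 0.8 mM, phosphate buffer 20 mM pH 7.4) incubated with test compound (10–300 µM range stated) and AAPH (final 10 mM) at 50 °C for 80 min. Aliquots extracted with ice-cold CHCl3/MeOH (2:1) containing BHT. Lipid hydroperoxide determined by thiocyanate method, absorbance at 500 nm, quantified against cumene hydroperoxide calibration curve. Triplicate.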

Structure (SMILES)	inhibition [1]	inhibition [2]	IC50 [3]	IC50 [5]	Activity [4]
O=C(c1ccccc1)c1ccn(CCc2nn[nH]n2)c1	41%	6%			
O=C(O)CCCn1ccc(C(=O)c2ccccc2)c1	22%		6.04 µM		
O=C(c1ccccc1)c1ccn(CCCc2nn[nH]n2)c1	35%	41%			
Cc1c(C)c2c(c(C)c1O)CCC(C)(C(=O)O)O2 (stereo not drawn) [TROLOX]				93.5 µM	98%
O=C(O)Cn1ccc(C(=O)c2ccccc2)c1	34%			> 300 µM	10%
O=C(c1ccccc1)c1ccn(-c2nn[nH]n2)c1	18%		18 µM	> 300 µM	10%

Now from value to molecule, other results behind:

inhibition [1]	inhibition [2]	IC50 [3]	IC50 [5]	Structure (SMILES)	Activity [4]
23%	40%			O=C(c1ccccc1)c1ccn(Cc2nn[nH]n2)c1	
20%		9.7 µM		O=C(O)CCn1ccc(C(=O)c2ccccc2)c1	
18%		20 µM	> 300 µM	O=C(c1ccccc1)c1cccn1-c1nn[nH]n1	10%
